Measurements from ChEMBL document CHEMBL1148725, “2,2,2-Trichloro-N-({2-[2-(dimethylamino)ethyl]-1,3-dioxo-2,3-dihydro-1H-benzo[de]isoquinolin- 5-yl}carbamoyl)acetamide (UNBS3157), a novel nonhematotoxic naphthalimide derivative with potent antitumor activity” (J Med Chem, 2007).
The source made the active and inactive calls. The rule behind the calls is not given here.

Legend:
[1] = Antiproliferative activity against U373MG cells after 72 hrs by MTT assay; format: functional, cell-based, Homo sapiens, U-373MG ATCC
Method in brief: (§1)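 Cells cultured with each compound for three days; growth then read by the MTT colorimetric assay and reported as IC50 (µM).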

Mus musculus [2] = assay: Hematotoxicity in B6D2F1 mouse assessed as WBC count at 10 mg/kg, po; format: organism-based; design: dose 10 mg/kg, route oral; settings: in vivo
L1210 [3] = assay: Antitumor activity in L1210 cells xenografted B6D2F1 mouse at 10 mg/kg, ip relative to control; format: functional; settings: route intraperitoneal
Method in brief: (§2)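 Mice grafted with L1210 leukaemia cells on day 0, then dosed i.p. four times weekly on days 1-4 and 8-11. Five mice per group. Outcome is %T/C, the median survival of treated over control. Kruskal-Wallis test followed by Dunn comparisons against control.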

L1210 [4] = assay: Antitumor activity in L1210 cells xenografted B6D2F1 mouse at 2.5 mg/kg, ip relative to control; format: functional; settings: route intraperitoneal; method in brief: as §2
Mus musculus [5] = assay: Hematotoxicity in B6D2F1 mouse assessed as platelet count at 10 mg/kg, po; format: organism-based; design: dose 10 mg/kg, route oral; settings: in vivo
Mus musculus [6] = assay: Hematotoxicity in B6D2F1 mouse assessed as WBC count at 20 mg/kg, po; format: organism-based; design: dose 20 mg/kg, route oral; settings: in vivo
Mus musculus [7] = assay: Hematotoxicity in B6D2F1 mouse assessed as RBC count at 10 mg/kg, iv; format: organism-based; design: dose 10 mg/kg; settings: in vivo
LoVo = assay: Antiproliferative activity against LoVo cells after 72 hrs by MTT assay; format: functional, cell-based, Homo sapiens; method in brief: as §1
Mus musculus [8] = assay: Hematotoxicity in B6D2F1 mouse assessed as RBC count at 5 mg/kg, iv; format: organism-based; design: dose 5 mg/kg, route intravenous; settings: in vivo
Mus musculus [9] = assay: Hematotoxicity in B6D2F1 mouse assessed as platelet count at 5 mg/kg, po; format: organism-based; design: dose 5 mg/kg, route oral; settings: in vivo
Mus musculus [10] = assay: Hematotoxicity in B6D2F1 mouse assessed as WBC count at 5 mg/kg, iv; format: organism-based; design: dose 5 mg/kg, route intravenous; settings: in vivo
Mus musculus [11] = assay: Hematotoxicity in B6D2F1 mouse assessed as platelet count at 20 mg/kg, po; format: organism-based; design: dose 20 mg/kg, route oral; settings: in vivo
HCT-15 = assay: Antiproliferative activity against HCT15 cells after 72 hrs by MTT assay; format: functional, cell-based, Homo sapiens; method in brief: as §1
L1210 [12] = assay: Antitumor activity in L1210 cells xenografted B6D2F1 mouse at 40 mg/kg, ip relative to control; format: functional; settings: route intraperitoneal; method in brief: as §2
Mus musculus [13] = assay: Hematotoxicity in B6D2F1 mouse assessed as WBC count at 10 mg/kg, iv; format: organism-based; design: dose 10 mg/kg, route intravenous; settings: in vivo
Mus musculus [14] = assay: Hematotoxicity in B6D2F1 mouse assessed as RBC count at 10 mg/kg, po; format: organism-based; design: dose 10 mg/kg, route oral; settings: in vivo
L1210 [15] = assay: Antitumor activity in L1210 cells xenografted B6D2F1 mouse at 20 mg/kg, ip relative to control; format: functional; settings: route intraperitoneal; method in brief: as §2
Mus musculus [16] = assay: Toxicity in B6D2F1 mouse at 40 mg/kg, ip; format: organism-based; design: dose 40 mg/kg, route intraperitoneal; settings: in vivo
Mus musculus [17] = assay: Hematotoxicity in B6D2F1 mouse assessed as RBC count at 5 mg/kg, po; format: organism-based; design: dose 5 mg/kg, route oral; settings: in vivo
Mus musculus [18] = assay: Hematotoxicity in B6D2F1 mouse assessed as RBC count at 20 mg/kg, po; format: organism-based; design: dose 20 mg/kg, route oral; settings: in vivo
MCF7 [19] = assay: Antiproliferative activity against MCF7 cells after 72 hrs by MTT assay; format: functional, cell-based, Homo sapiens; settings: Homo sapiens, MCF7, 72 h; method in brief: as §1
Mus musculus [20] = assay: Hematotoxicity in B6D2F1 mouse assessed as WBC count at 5 mg/kg, po; format: organism-based; design: dose 5 mg/kg, route oral; settings: in vivo
[21] = Toxicity in ip dosed B6D2F1 mouse; format: organism-based; settings: in vivo
Method in brief: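 Acute MTD was set by a single i.p. dose to groups of three healthy female B6D2F1 mice, at 2.5, 5, 10, 20, 40, 80 and 160 mg/kg. The MTD is the dose just below the lowest dose that killed at least one mouse.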

A549 [22] = assay: Antiproliferative activity against A549 cells after 72 hrs by MTT assay; format: functional, cell-based, Homo sapiens; method in brief: as §1
[23] = Antiproliferative activity against Hs683 cells after 72 hrs by MTT assay; format: functional, cell-based, Homo sapiens, Hs 683; method in brief: as §1
L1210 [24] = assay: Antitumor activity in L1210 cells xenografted B6D2F1 mouse at 5 mg/kg, ip relative to control; format: functional; settings: route intraperitoneal; method in brief: as §2
Mus musculus [25] = assay: Hematotoxicity in B6D2F1 mouse assessed as platelet count at 10 mg/kg, iv; format: organism-based; design: dose 10 mg/kg, route intravenous; settings: in vivo
Mus musculus [26] = assay: Hematotoxicity in B6D2F1 mouse assessed as platelet count at 5 mg/kg, iv; format: organism-based; design: dose 5 mg/kg, route intravenous; settings: in vivo
[27] = Antitumor activity against mouse MXT-HI cells xenografted in B6D2F1 mouse at 20 mg/kg, ip relative to control; format: functional; settings: route intraperitoneal
Method in brief: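 MXT-HI mammary adenocarcinoma grafted s.c. onto female B6D2F1 mice. Dosing i.p., five injections weekly for three weeks from day 14 post-graft. Nine mice per group. Tumour surface area measured, and survival expressed as %T/C, the ratio of treated to control median survival time.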

Homo sapiens = species on record: Homo sapiens; assay: Inhibition of human topoisomerase 2 at 50 uM by plasmid linearization assay
A549 [28] = assay: Antitumor activity against human A549 cells xenografted in mouse at 10 mg/kg, iv; format: functional, organism-based; design: dose 10 mg/kg
Method in brief: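 Human A549 NSCLC cells grafted orthotopically into the lungs of immunocompromised mice. Compound given i.v. at 10 mg/kg. Survival gain assessed by survival curve analysis.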

MDA-MB-231 = assay: Antitumor activity against human MDA-MB-231 cells xenografted in immunocompromised mouse at 10 mg/kg, iv
[29] = target: DNA topoisomerase 2-alpha (Homo sapiens) (UniProt P11388); assay: Inhibition of human topoisomerase 2-mediated kinetoplast DNA […] at 50 uM
Chain of DNA topoisomerase 2-alpha (Homo sapiens) (P11388 whole entry): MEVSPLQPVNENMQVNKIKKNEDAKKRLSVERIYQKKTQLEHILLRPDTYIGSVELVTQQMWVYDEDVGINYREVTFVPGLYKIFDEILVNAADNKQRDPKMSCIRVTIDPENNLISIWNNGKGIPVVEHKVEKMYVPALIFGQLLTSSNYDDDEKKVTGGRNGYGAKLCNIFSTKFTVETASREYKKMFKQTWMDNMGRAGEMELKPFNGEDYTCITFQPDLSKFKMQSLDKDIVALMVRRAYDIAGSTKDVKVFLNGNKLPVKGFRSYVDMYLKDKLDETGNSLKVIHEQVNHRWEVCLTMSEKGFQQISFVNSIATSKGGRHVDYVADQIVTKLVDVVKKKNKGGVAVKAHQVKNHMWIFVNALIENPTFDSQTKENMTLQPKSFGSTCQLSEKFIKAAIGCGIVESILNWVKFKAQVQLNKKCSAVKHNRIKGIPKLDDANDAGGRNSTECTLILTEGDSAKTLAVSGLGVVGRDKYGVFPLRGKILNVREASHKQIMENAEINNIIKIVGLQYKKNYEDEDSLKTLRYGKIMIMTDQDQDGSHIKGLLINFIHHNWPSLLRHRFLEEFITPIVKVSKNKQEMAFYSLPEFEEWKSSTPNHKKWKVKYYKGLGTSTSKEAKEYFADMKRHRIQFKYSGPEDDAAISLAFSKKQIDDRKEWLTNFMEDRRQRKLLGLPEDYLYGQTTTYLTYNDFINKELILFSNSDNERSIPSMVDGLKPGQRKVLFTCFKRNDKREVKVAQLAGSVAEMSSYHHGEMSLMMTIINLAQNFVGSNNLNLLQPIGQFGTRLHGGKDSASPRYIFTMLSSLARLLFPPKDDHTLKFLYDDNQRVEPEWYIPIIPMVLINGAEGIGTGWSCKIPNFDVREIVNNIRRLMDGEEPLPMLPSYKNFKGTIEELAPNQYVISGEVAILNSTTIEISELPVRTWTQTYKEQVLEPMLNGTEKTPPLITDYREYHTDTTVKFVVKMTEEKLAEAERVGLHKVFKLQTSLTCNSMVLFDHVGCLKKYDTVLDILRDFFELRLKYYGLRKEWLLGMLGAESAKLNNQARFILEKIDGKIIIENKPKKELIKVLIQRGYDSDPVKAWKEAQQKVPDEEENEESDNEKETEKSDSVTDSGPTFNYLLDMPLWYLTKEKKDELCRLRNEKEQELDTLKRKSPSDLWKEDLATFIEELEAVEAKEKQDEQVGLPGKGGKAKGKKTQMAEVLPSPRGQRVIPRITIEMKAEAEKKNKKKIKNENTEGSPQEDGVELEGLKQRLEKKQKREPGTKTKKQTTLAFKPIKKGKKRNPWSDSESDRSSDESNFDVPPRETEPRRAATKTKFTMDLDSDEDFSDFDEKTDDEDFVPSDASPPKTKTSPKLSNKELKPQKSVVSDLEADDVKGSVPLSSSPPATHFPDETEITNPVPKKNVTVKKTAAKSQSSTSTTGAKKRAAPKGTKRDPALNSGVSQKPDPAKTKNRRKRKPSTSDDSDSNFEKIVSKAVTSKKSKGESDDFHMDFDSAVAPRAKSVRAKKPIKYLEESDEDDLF
Method in brief: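 Topoisomerase II strand-passage activity by kDNA decatenation; compounds at 50 µM; catenated networks stay in wells, decatenated kDNA enters ethidium bromide-stained agarose gel; no-enzyme and no-drug reactions as controls.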

MCF7 [30] = assay: Induction of apoptosis in human MCF7 cells assessed as p53 activation; format: functional, cell-based
Method in brief: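 MCF-7 cells treated and p53 activation assessed by immunoblotting, with tubulin as loading control. Adriamycin (2.5 µM, 24 h) served as positive control.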

[31] = target: T1, DNA topoisomerase 1 (Homo sapiens) (UniProt P11387); assay: Inhibition of human topoisomerase 1 by DNA unwinding test
T1 sequence (whole entry): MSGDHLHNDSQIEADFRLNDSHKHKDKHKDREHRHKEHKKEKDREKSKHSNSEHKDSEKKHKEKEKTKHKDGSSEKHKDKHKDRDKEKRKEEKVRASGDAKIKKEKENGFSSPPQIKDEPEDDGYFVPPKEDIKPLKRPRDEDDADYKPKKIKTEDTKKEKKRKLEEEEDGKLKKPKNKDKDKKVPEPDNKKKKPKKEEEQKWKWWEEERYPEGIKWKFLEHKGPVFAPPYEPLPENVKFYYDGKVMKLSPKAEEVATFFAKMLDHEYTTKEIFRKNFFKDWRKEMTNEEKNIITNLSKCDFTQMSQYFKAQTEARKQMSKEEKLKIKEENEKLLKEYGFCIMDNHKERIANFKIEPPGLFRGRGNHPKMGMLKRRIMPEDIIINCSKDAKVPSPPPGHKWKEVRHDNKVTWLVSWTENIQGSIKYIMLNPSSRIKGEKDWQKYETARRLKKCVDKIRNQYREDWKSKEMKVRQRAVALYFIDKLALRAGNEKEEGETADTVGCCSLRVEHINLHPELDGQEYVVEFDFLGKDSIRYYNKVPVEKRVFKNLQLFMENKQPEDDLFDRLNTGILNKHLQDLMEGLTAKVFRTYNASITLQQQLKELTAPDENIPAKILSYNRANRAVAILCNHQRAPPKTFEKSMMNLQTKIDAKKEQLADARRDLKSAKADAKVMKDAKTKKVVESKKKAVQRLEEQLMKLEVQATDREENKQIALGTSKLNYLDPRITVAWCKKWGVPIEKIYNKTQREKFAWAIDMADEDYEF
Method in brief: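 DNA unwinding assay: relaxed pBR322 plasmid converted to supercoiled form in presence of topoisomerase I; compounds at final 4–32 µM (one up to 15–55 µM); ethidium bromide-stained agarose gels; UC50 taken as concentration shifting relaxed band to midpoint between supercoiled and relaxed states.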

Mus musculus [32] = assay: Hematotoxicity in ip dosed B6D2F1 mouse assessed as decrease in platelet count; format: organism-based; settings: in vivo
Method in brief: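 Healthy female B6D2F1 mice, 10 per group, dosed i.p. three times weekly for five weeks at two dose levels set relative to MTD. Vehicle DMSO/saline 5:95 v/v. Killed 3 days after the last dose; blood platelet, RBC and WBC counts taken with a Coulter counter.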

L1210 [33] = assay: Antitumor activity in L1210 cells xenografted B6D2F1 mouse at 80 mg/kg, ip relative to control; format: functional; settings: route intraperitoneal; method in brief: as §2
L1210 [34] = assay: Antitumor activity in L1210 cells xenografted B6D2F1 mouse at 120 mg/kg, ip relative to control; format: functional; settings: route intraperitoneal; method in brief: as §2
Mus musculus [35] = assay: Toxicity in B6D2F1 mouse at 120 mg/kg, ip; format: organism-based; design: dose 120 mg/kg, route intraperitoneal; settings: in vivo
Method in brief: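 Healthy female B6D2F1 mice, 10 per group, dosed i.p. in DMSO/saline (5:95 v/v) three times weekly for five weeks at two levels set relative to MTD; sacrificed 3 days after final dose; platelet, RBC and WBC counted by Coulter counter.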

With `CN(C)CCN1C(=O)c2cccc3cc(N)cc(c23)C1=O` [AMONAFIDE] the IC50 ([1]; u-373mg atcc) was 3.5 µM, the Activity (Mus musculus [2]) was 3.06 10^3 /uL and the Activity (L1210 [3]) was 122%. For the same compound, the Activity (L1210 [4]) was 109%, the Activity (Mus musculus [5]) was 916 10^3 /uL and the Activity (Mus musculus [6]) was 2.93 10^3 /uL. For the same compound, the Activity (Mus musculus [7]) was 9.54 10^6 /uL, the IC50 (LoVo; lovo) was 2.7 µM and the Activity (Mus musculus [8]) was 8.59 10^6 /uL. The Activity (Mus musculus [9]) was 892 10^3 /uL, the Activity (Mus musculus [10]) was 3.33 10^3 /uL and the Activity (Mus musculus [11]) was 806 10^3 /uL. The IC50 (HCT-15; hct-15) was 5.2 µM, the Activity (L1210 [12]) was 49% and the Activity (Mus musculus [13]) was 3.07 10^3 /uL. The Activity (Mus musculus [14]) was 10.05 10^6 /uL, the Activity (L1210 [15]) was 121% and the Activity (Mus musculus [16]) was “Toxic”. The Activity (Mus musculus [17]) was 9.82 10^6 /uL, the Activity (Mus musculus [18]) was 9.54 10^6 /uL and the IC50 (MCF7 [19]) was 5.8 µM. The Activity (Mus musculus [20]) was 3.26 10^3 /uL, the MTD [21] was 40 mg/kg and the IC50 (A549 [22]; a549) was 3.8 µM. For the same compound, the IC50 ([23]; hs 683) was 3.9 µM, the Activity (L1210 [24]) was 140% and the Activity (Mus musculus [25]) was 390 10^3 /uL. For the same compound, the Activity (Mus musculus [26]) was 461 10^3 /uL and the Activity [27] was 143%.

In the case of `CN(C)CCN1C(=O)c2cccc3cc(N)cc(c23)C1=O`, the Activity (Homo sapiens) is reported as “Active”, the Activity (A549 [28]) is reported as “inactive” and the Activity (MDA-MB-231) is reported as “Active”. The Activity [29] was “Active”, the Activity (MCF7 [30]) was “Active” and the UC50 [31] was 8 µM.

`CN(C)CCN1C(=O)c2cccc3cc(/N=C\c4cc5c(cc4[N+](=O)[O-])OCO5)cc(c23)C1=O` gave an IC50 ([1]; Homo sapiens, U373 MG, 72 h) of 5 µM, an Activity (L1210 [3]) of 215% and an IC50 (LoVo; Homo sapiens, LoVo, 72 h) greater than 10 µM. It also gave an IC50 (HCT-15; Homo sapiens, HCT-15, 72 h) greater than 10 µM, an Activity (L1210 [12]) of 278% and an Activity (L1210 [15]) of 195%. The Activity (Mus musculus [32]) was “Toxic”, the IC50 (MCF7 [19]) was greater than 10 µM and the MTD [21] was greater than 160 mg/kg. The IC50 (A549 [22]; Homo sapiens, A549, 72 h) was greater than 10 µM, the Activity (L1210 [33]) was greater than 300% and the Activity (L1210 [34]) was 40%. For the same compound, the IC50 ([23]; Homo sapiens, Hs 683, 72 h) was greater than 10 µM and the Activity (Mus musculus [35]) was “Toxic”.
